# ASAP1 GAP inh – blocks human ASAP1-stimulated Arf1 GTP hydrolysis | Q9ULH1 | inhibition, % at 16.5 µM | GDP FP detection | 360,000 compounds, 0.19% hits; in the data active = inhibition above about 25%;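 also: 0% = vehicle with enzyme and substrate and 100% = no enzyme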
# Target sequence (Q9ULH1 325-724 limits assumed): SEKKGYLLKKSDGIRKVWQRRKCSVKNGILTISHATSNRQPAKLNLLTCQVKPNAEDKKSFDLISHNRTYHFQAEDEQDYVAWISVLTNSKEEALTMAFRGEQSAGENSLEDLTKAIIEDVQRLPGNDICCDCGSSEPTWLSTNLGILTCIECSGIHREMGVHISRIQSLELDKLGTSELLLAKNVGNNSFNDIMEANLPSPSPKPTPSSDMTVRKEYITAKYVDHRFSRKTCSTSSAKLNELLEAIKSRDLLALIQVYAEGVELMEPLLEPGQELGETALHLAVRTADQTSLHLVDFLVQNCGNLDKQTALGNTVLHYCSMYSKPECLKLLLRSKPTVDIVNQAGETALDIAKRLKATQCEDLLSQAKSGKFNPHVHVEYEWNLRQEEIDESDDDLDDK
# Tn6 DDE FP – inhibitors of Tn6 peptide binding to human fibrin DD(E). P02675. Fibrin DD(E) TRITC-Tn6 fluorescence polarization displacement. inhibition, % at 8.3 µM. 370,000 compounds, 0.21% hits;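 active = inhibition above a per-campaign cutoff: mean of compounds within control limits plus 3 SD, cut at about 15% in these data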;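 also: 0% = median of all compound wells on the plate and 100% = blocking peptide control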
# ARFGAP1 inhibitor – inhibitors of rat ARFGAP1 | Q62848 | Arfgap1-stimulated ARF1 GTP hydrolysis, GDP FP detection | inhibition, % at 16.5 µM | 360,000 compounds, 0.26% hits;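 active = inhibition above a per-plate limit, mean inhibition of low control wells plus 3 SD, cut at about 25% in these data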;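 also: 0% = DMSO wells with enzyme and 100% = wells lacking Arfgap1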
# Target sequence (Q62848 1-136 limits assumed): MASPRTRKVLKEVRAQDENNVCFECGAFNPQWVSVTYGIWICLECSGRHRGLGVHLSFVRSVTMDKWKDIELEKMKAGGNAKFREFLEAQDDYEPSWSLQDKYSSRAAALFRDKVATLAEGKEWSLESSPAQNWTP
#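 Replicates: Single well per compound | Assay system: Truncated rat Arfgap1 GAP domain | Control set: No-Arfgap1 wells (100%) versus DMSO full-reaction wells (0%) | Times: Enzyme reaction 120 min at 25 °C after 20 min preincubation | Reagent: Human ARF1(Δ1-17)-GTP substrate | Measured by: Tracer-displacement fluorescence polarization with EDTA stop, 620/688 nm | Measure: Percent inhibition of Arfgap1-stimulated GTP hydrolysis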
# DDE Tn7 FP inh – DD(E)-Tn7 binding inhibition, primary FP screen; P02675; FP displacement of FITC-Tn7 peptide from fibrin DD(E); 0% = median of compound wells per plate; inhibition, % at 8.3 µM; 370,000 compounds, 0.13% hits; AID 720508;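 active = inhibition above the mean of compounds falling within the control limits plus 3 SD of them, cut at about 14% in these data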;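 also: 0% = plate median of compound wells and 100% = 10 µM Aha-Tn7 peptide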
#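 Assay system: Human fibrin DD(E) protein | Medium: Tris buffer with calcium and detergent, pH 7.8 | Reagent: 0.1 µM fluorescent Tn7 | Compound dosing: Single point at 8.3 µM | Times: 10 min preincubation, 3 h with tracer, room temperature | Detection: Fluorescence polarization of the labelled Tn7 tracer | Controls: Aha-Tn7 high control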
# ASAP1 inh confirm – ASAP1 inhibition confirmed; shares compounds with ASAP1 GAP inh; ASAP1-stimulated Arf1 GTPase, GDP fluorescence polarization; inhibition, % at 16.5 µM; 620 compounds, 37% hits; AID 624431;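 active = mean inhibition over triplicates exceeds the hit threshold derived for the earlier primary screening run, cut at about 25% in these data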
# * marks the source's active call; other numbers are inactive results; nt = not tested or not shown. Most compounds without a hit are left out; they make up all but 0.74% or so of the library.
SMILES,ASAP1 GAP inh,Tn6 DDE FP,ARFGAP1 inhibitor,DDE Tn7 FP inh,ASAP1 inh confirm
COc1ccc(-c2csc(NC(=O)c3ccccc3NS(=O)(=O)c3ccc(F)c(F)c3)n2)cc1,28.6*,-5.2,9.7,6.7,23.7
O=C(c1ccco1)[C@@H]1[C@@H]2C(=O)N(c3ccc(F)cc3)C(=O)[C@@H]2C2c3ccccc3C=CN21 (stereo partly specified),25.5*,8.9,5.4,0.8,9.4
COc1ccc(/C=N/NC(=O)c2cc(-c3ccc4c(c3)OCO4)n[nH]2)cc1OC,26.0*,-13.6,19.7,-10.9,33.7*
COc1ccc(/C=N/NC(=O)c2ccccc2OC)cc1COc1ccccc1[N+](=O)[O-],6.4,-4.8,2.8,1.1,nt
CC1(C)CC(CCC(=O)Nc2ccc(S(N)(=O)=O)cc2)C(=O)O1 (stereo unspecified),25.2*,-6.6,-4.6,-6.3,-4.0
COc1ccc2nc(NC(=O)c3cccc(N4C(=O)CCC4=O)c3)sc2c1,26.3*,-10.4,-1.6,3.2,8.8
O=C(N/N=C/c1ccc([N+](=O)[O-])cc1)c1ccc(COc2ccccc2-c2ccccc2)cc1,31.1*,-2.2,0.8,-2.8,81.1*
Cc1cccn2c(=O)nc(SCC(=O)N3CCCCC3)nc12,-4.8,1.2,-0.6,7.5,nt
CC1(C)Cc2nc3sc4c(=O)n(CC(=O)NCc5ccco5)cnc4c3cc2CO1,25.2*,-1.3,0.5,1.2,7.6
O=C(N/N=C/c1ccc(F)cc1)c1cc(-c2ccc3c(c2)OCO3)n[nH]1,18.8,-13.1,9.5,3.1,nt
Cc1cc(C(=O)O[C@@H]2CCC[C@@]3(C(=O)N(Cc4ccccc4)c4ccccc43)[C@H]2NC(=O)CCc2ccccc2)no1,nt,-3.8,nt,-7.3,nt
CCOc1cccc(CNn2cnnc2)c1OCc1ccccc1Cl,2.2,2.3,4.9,10.7,nt
CCOC(=O)C1CCCN(C(=O)c2cccc(S(=O)(=O)N(Cc3ccccc3)c3ccccc3OC)c2)C1 (stereo unspecified),29.3*,5.2,-5.5,-7.2,0.2
CS(=O)(=O)Nc1ccc(-c2ccc(/C=C3\SC(N)=NC3=O)o2)cc1,29.8*,-6.5,10.2,-8.7,61.9*
CNC(=S)N(CCc1c(C)[nH]c2ccc(C)cc12)Cc1cccs1,26.1*,-4.0,9.7,4.6,20.7
O=C(Nc1sc2c(c1-c1nc3ccccc3s1)CCNC2)C(F)(F)F,nt,-5.8,nt,0.4,nt
COc1ccc(CNCC#Cc2ccccc2)c(OC)c1,nt,-1.9,nt,0.9,nt
COc1ccc(-n2c3nc4ccccc4nc3c3c(=N)oc(C)nc32)cc1,29.6*,3.7,11.8,-9.6,9.7
Cc1cc(N2CCN(C)CC2)nc2ccc(NC(=O)CCC3CCCC3)cc12,27.8*,-4.3,23.6,-4.6,39.4*
Cn1c(SCC(=O)NC2CCCC2)nc2c(c1=O)SCC2,28.4*,-2.9,16.7,4.1,10.4
O=C(CSc1nc2ccc(NC(=O)CSc3nnnn3Cc3ccccc3)cc2s1)Nc1ccccc1,10.6,-5.0,-2.9,2.5,nt
CCOc1ccc(CCNC(=O)CN2C(=O)NC(CCSC)C2=O)cc1OCC (stereo unspecified),27.7*,3.0,10.9,5.5,4.7
C/C=C(/C)C(=O)O[C@@H]1[C@H](OC(=O)C=C(C)C)c2c(ccc3ccc(=O)oc23)OC1(C)C,26.1*,6.8,-0.8,-1.0,3.0
Cc1ccc(C(=O)Nc2cccc(NC(=O)c3ccc(C)c([N+](=O)[O-])c3)n2)cc1[N+](=O)[O-],28.4*,-2.5,5.1,-0.1,28.4*
O=C(CCOc1ccccc1)Nc1nnc(-c2ccc3c(c2)OCCO3)o1,-8.1,-0.3,5.0,7.1,nt
SMILES,ASAP1 GAP inh,Tn6 DDE FP,ARFGAP1 inhibitor,DDE Tn7 FP inh,ASAP1 inh confirm
COc1cc2c(cc1OC)C(C)N(C(=O)c1cc3c(s1)-c1c(C)cccc1OC3)CC2 (stereo unspecified),8.4,-1.6,-2.3,6.7,nt
COC(=O)[C@]12C[C@H](CC(=O)NCc3cccc(C(F)(F)F)c3)C(=O)N(Cc3cccc4ccccc34)C1=C[C@H](COCc1ccccc1)O[C@@H]2C,nt,0.7,nt,1.4,nt
O=C1[C@@H]2CSCN2C(=O)CN1Cc1c(F)cccc1Cl,26.5*,0.9,-1.8,-0.4,-5.7
C/C(=N/NS(=O)(=O)c1ccc(C)cc1)c1ccc(NC(=O)C(F)(F)F)cc1,25.2*,-4.8,2.4,5.3,7.8
Cc1ccn2c(=O)nc(SCC(=O)c3ccccc3)nc2c1,-15.2,-0.9,13.6,-1.5,nt
COc1cc2cc(C(=O)N/N=C/c3ccccc3Cl)[nH]c2cc1OC,27.6*,0.3,5.6,4.0,53.4*
CCCCn1c2nc3ccccc3nc2c2c(=N)oc(C)nc21,-6.7,-5.5,4.4,9.4,nt
COc1ccc(S[C@]2(C(=O)N3CCN(C(C)=O)CC3)CC(=O)N(S(=O)(=O)c3ccc(F)cc3)[C@@H]2c2ccc(OC)cc2)cc1,nt,0.7,nt,-3.8,nt
COC(=O)c1cccc(OCC(C)CN2CCC(C(O)(c3ccccc3)c3ccccc3)CC2)c1 (stereo unspecified),nt,0.1,nt,-3.1,nt
S=c1[nH]nc(Cc2cccs2)n1-c1ccccc1Cl,25.8*,-9.8,-1.5,1.8,6.2
COc1cccc(NC(=O)NC2CCCCN(Cc3ccc(C)cc3)C2=O)c1 (stereo unspecified),nt,3.6,nt,5.9,nt
Cn1c(SCC(=O)NC2CCCCC2)nc2c(c1=O)SCC2,-9.7,-5.8,9.4,-1.0,nt
CCCN1CCS(=O)(=O)N(Cc2cn(Cc3ccc(OC)cc3)nn2)C(C(=O)OC)C1 (stereo unspecified),nt,-4.7,nt,-0.2,nt
Cc1nn(-c2ccc(Cl)cc2)c(=O)c2ccccc12,8.4,1.5,8.5,-8.8,nt
O=C(c1ccncc1F)N1CCC(n2nnc3ncccc32)CC1,nt,-4.4,nt,0.0,nt
C/C=C(/C)C(=O)O[C@@H]1c2c(ccc3ccc(=O)oc23)OC(C)(C)[C@@H]1OC(=O)/C(C)=C\C,-8.2,2.7,1.5,12.8,nt
COc1ccc(CC(=O)N[C@@H]2c3ccccc3CC[C@H]2OCc2ccccc2)cc1,-9.0,-4.7,-2.3,0.5,nt
Cc1cc(C)c(S(=O)(=O)c2ccccc2)c(OC(=O)c2c(F)cccc2F)n1,25.6*,1.1,21.3,-3.0,11.2
O=C(COC(=O)c1ccc(S(=O)(=O)N2CCOCC2)cc1)NCc1ccccc1,-3.7,-7.2,5.2,0.1,nt
COc1ccccc1NC(=O)OCCN1CCCC12CCC(c1ccccc1)CC2 (stereo unspecified),nt,1.4,nt,0.2,nt
COc1ccc(NC(=S)N(CCc2c(C)[nH]c3ccc(C)cc23)Cc2cccs2)cc1,-9.8,-0.2,10.4,-1.0,nt
Cc1ccc(CN[C@@H]2CC[C@@]34CCCN3C(=O)CCC[C@H]4C2)cc1,nt,5.8,nt,-5.7,nt

# Source: PubChem BioAssay (The Scripps Research Institute Molecular Screening Center)
